A short description of data set [1]: Octanol-buffer partition coefficient, log P of the compound by HPLC analysis. In kind it is physicochemical. The method, boiled down: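 100 mg compound in 10 mL aqueous phase plus 10 mL octanol, shaken 1 h, left 2 h at 25 °C. Each phase quantified by HPLC: C18 column, […], 1.0 mL/min, UV 254 nm. Partition coefficient = organic-phase over aqueous-phase concentration; also computed in silico.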

Data set [2] is described as follows: Chemical stability of the compound assessed as hydrolysis in HCl buffer at pH 1.2 by HPLC analysis. In kind it is physicochemical. The method, boiled down:
(§1)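 Hydrolysis at 37 °C in sealed screw-cap vials in a water bath; pH 1.2 HCl, pH 7.4 phosphate or pH 10.0 NaOH buffer, 20 mM total buffer, ionic strength held at 0.5 M with KCl. Sampled at 15, 30, 60, 120, 240 min; ester and ibuprofen quantified by HPLC. Pseudo-first-order Kobs = 2.303/t·log(a/(a−x)); t1/2 = 0.693/Kobs.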

Data set [3] in a line: Half life of the compound in phosphate buffer at pH 7.4. In kind it is physicochemical. The method in brief:
as §1

The nature of data set [4]: Half life of the compound in NaOH buffer at pH 10 by HPLC analysis. In kind it is physicochemical. The method, boiled down: as §1
Data set [5] concerns Rattus norvegicus. In words: Antiinflammatory activity in po dosed Wistar rat assessed as inhibition of carrageenan-induced paw edema at dose molecularly equivalent to ibuprofen administered 30 mins prior to carrageenan challenge measured after 1 hr. In kind it is functional. Background: In the carrageenan paw model, swelling and tenderness develop within hours.
For data set [6], the system named is Rattus norvegicus. As to the kind of experiment: Antiinflammatory activity in po dosed Wistar rat assessed as inhibition of carrageenan-induced paw edema at dose molecularly equivalent to ibuprofen administered 30 mins prior to carrageenan challenge measured after 2 hrs. In kind it is functional.
Data set [7] relates to Rattus norvegicus. In words: Antiinflammatory activity in po dosed Wistar rat assessed as inhibition of carrageenan-induced paw edema at dose molecularly equivalent to ibuprofen administered 30 mins prior to carrageenan challenge measured after 3 hrs. In kind it is functional.
For data set [8], the system named is Rattus norvegicus. In words: Antiinflammatory activity in po dosed Wistar rat assessed as inhibition of carrageenan-induced paw edema at dose molecularly equivalent to ibuprofen administered 30 mins prior to carrageenan challenge measured after 4 hrs. In kind it is functional.
The test system of data set [9] is Rattus norvegicus. As to the kind of experiment: Antiinflammatory activity in po dosed Wistar rat assessed as inhibition of carrageenan-induced paw edema at dose molecularly equivalent to ibuprofen administered 30 mins prior to carrageenan challenge measured after 5 hrs. In kind it is functional.
Data set [10] concerns Rattus norvegicus. In words: Antiinflammatory activity in po dosed Wistar rat assessed as inhibition of carrageenan-induced paw edema at dose molecularly equivalent to ibuprofen administered 30 mins prior to carrageenan challenge measured after 6 hrs. In kind it is functional.
The subject of data set [11] is Rattus norvegicus. As to the kind of experiment: Gastrotoxicity in 24 hrs fasted po dosed Wistar rat assessed as ulcer index at dose molecularly equivalent to ibuprofen after 6 hrs. The note with it: in vivo. In kind it is toxicity, organism-based. The method, boiled down:
(§2)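 Rats fasted 24 h, then dosed orally as suspension in 0.5% acacia, 150 mg/kg ibuprofen or molar equivalent of prodrug; n = 6 per group. Killed 6 h after dosing, food and water then ad libitum. Stomach opened, rinsed with 5 mL saline, inspected under magnifier, ulcers scored by severity; ulcer index is the group mean, ± SEM.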

The test system of data set [12] is Rattus norvegicus. As to the kind of experiment: Gastrotoxicity in 24 hrs fasted Wistar rat assessed as ulcer index at 150 mg/kg, po after 6 hrs. In kind it is toxicity, organism-based. More on the design: dose 150 mg/kg, route oral. The following applies: in vivo. The method, boiled down: as §2
For data set [13], the system named is Rattus norvegicus. In words: Antiinflammatory activity in Wistar rat model assessed as inhibition of carrageenan-induced paw edema at 20 mg/kg, po administered 30 mins prior to carrageenan challenge measured after 5 hrs. In kind it is functional.
The test system of data set [14] is Rattus norvegicus. In words: Antiinflammatory activity in Wistar rat model assessed as inhibition of carrageenan-induced paw edema at 20 mg/kg, po administered 30 mins prior to carrageenan challenge measured after 4 hrs. In kind it is functional.
For data set [15], the system named is Rattus norvegicus. As to the kind of experiment: Antiinflammatory activity in Wistar rat model assessed as inhibition of carrageenan-induced paw edema at 20 mg/kg, po administered 30 mins prior to carrageenan challenge measured after 1 hr. In kind it is functional.
In data set [16] the test system is Rattus norvegicus. As to the kind of experiment: Antiinflammatory activity in Wistar rat model assessed as inhibition of carrageenan-induced paw edema at 20 mg/kg, po administered 30 mins prior to carrageenan challenge measured after 2 hrs. In kind it is functional.
Data set [17] deals with Rattus norvegicus. As to the kind of experiment: Antiinflammatory activity in Wistar rat model assessed as inhibition of carrageenan-induced paw edema at 20 mg/kg, po administered 30 mins prior to carrageenan challenge measured after 3 hrs. In kind it is functional.
For data set [18], the system named is Rattus norvegicus. As to the kind of experiment: Antiinflammatory activity in Wistar rat model assessed as inhibition of carrageenan-induced paw edema at 20 mg/kg, po administered 30 mins prior to carrageenan challenge measured after 6 hrs. In kind it is functional.

A word on the logP: it is the decadic logarithm of the partition coefficient of the neutral form, usually between octanol and water. Read a high logP as higher lipophilicity. Broadly, the half-life is the time needed for the level to fall by half in the phase considered. Broadly, the inhibition in vivo is the share of the control response that was lost under treatment.

In data set [1], `Cc1ccc(C(C)C)c(OC(=O)C(C)c2ccc(CC(C)C)cc2)c1` (racemic) came in with a logP of 6.27. For the same compound, the Stability result in data set [2] was “Stable”. Also, the half-life in data set [3] came out at 5.19 h; in data set [4] it was 2.42 h. In addition, the “inhibition (INH)” value turned out to be 29.36% with Rattus norvegicus [5]; 32.52% with Rattus norvegicus [6]; 47.63% in the data set on Rattus norvegicus [7]; 55.17% in the data set on Rattus norvegicus [8]; 61.5% in the data set with Rattus norvegicus [9]; 64.01% in the data set with Rattus norvegicus [10]. Also, the UI with Rattus norvegicus [11] is 0.83.

In the case of `CC(C)Cc1ccc(C(C)C(=O)O)cc1` (racemic) [IBUPROFEN], the UI in the data set on Rattus norvegicus [12] is listed as 2.41. In addition, the inhibition in vivo at 20 mg/kg in the data set with Rattus norvegicus [13] amounted to 46.8%; with Rattus norvegicus [14] it was 44%; in the data set on Rattus norvegicus [15], 18.3%; in the data set with Rattus norvegicus [16], 22.1%; with Rattus norvegicus [17] it was 40.9%; in the data set with Rattus norvegicus [18], 47.6%. In [1], this compound registered a logP of 3.71.

As for `CC(C)Cc1ccc(C(C)C(=O)OC2CC(C)CCC2C(C)C)cc1` (stereo unspecified), the logP in data set [1] amounted to 6.69. Also, the Stability result in [2] is given as “Stable”. For the same compound, the figures for the half-life in data set [3] and in data set [4] were 6.01 h and 2.72 h, respectively. Moreover, the “inhibition (INH)” value with Rattus norvegicus [5] stood at 31.58%; in the data set with Rattus norvegicus [6], 34.08%; in the data set with Rattus norvegicus [7], 48.49%; with Rattus norvegicus [8], 55%; with Rattus norvegicus [9], 64.01%; in the data set with Rattus norvegicus [10], 66.84%. The UI in the data set with Rattus norvegicus [11] is listed as 0.91.

In [1], `C=CCc1ccc(OC(=O)C(C)c2ccc(CC(C)C)cc2)c(OC)c1` (racemic) gave a lipophilicity (logP) of 5.63. Further, the Stability result in data set [2] is recorded as “Stable”. For the same compound, the half-life worked out at 2.84 h in data set [3] and 1.34 h in data set [4]. Also, the “inhibition (INH)” value turned out to be 27.93% in the data set with Rattus norvegicus [5]; 31.43% in the data set on Rattus norvegicus [6]; 48.06% in the data set with Rattus norvegicus [7]; 55.26% in the data set on Rattus norvegicus [8]; 56.17% in the data set on Rattus norvegicus [9]; 60.33% in the data set with Rattus norvegicus [10]. For the same compound, the UI in the data set with Rattus norvegicus [11] turned out to be 1.08.

The values above are taken from ChEMBL document CHEMBL2086276, “Synthesis and evaluation of mutual prodrugs of ibuprofen with menthol, thymol and eugenol” (Eur J Med Chem, 2012).
